Measured values from publication PMC4429801 (Journal of nuclear medicine : official publication, Society …, 2009).

Experiments:
rats = conditions: 2.3 mmol/kg; cited from earlier work
[1] = Octanol–water partition coefficient study; format: physicochemical; conditions: 1-octanol/phosphate-buffered saline
Method in brief: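 The 18F test compound (20 µL, ~10–20 µCi in saline) was added to 5 mL each of 1-octanol and phosphate-buffered saline at pH 6.4, 7.0, 7.4 or 8.4. The mixture was vortexed 1 min and centrifuged 5 min.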

CWR22rv1 xenografts [2] = experiment: Small-animal PET 1 h after tail vein injection; format: in vivo, mice; conditions: 1 h after administration via tail vein
Method in brief: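 CWR22rv1-xenografted nude mice, not fasted, received 11.1 MBq (300 µCi) of the 18F test compound by tail vein. They were held under 2% isoflurane in oxygen (2 L/min) and scanned on a small-animal PET at 1 h for 5 min, using a 350–700 keV window and 6 ns coincidence window. Images were corrected for nonuniformity, dead time and decay, but not for attenuation, scatter or partial volume. %ID/g came from a phantom-derived calibration factor.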

CWR22rv1 xenografts [3] = experiment: Single-isotope in vivo biodistribution; design: species or system mice; conditions: for Tumor uptake of the tracer: tail vein, nude mice
Method in brief: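 Nude mice (20–25 g) carried CWR22rv1 tumours grown from 5 × 10^6 cells in medium/Matrigel, injected s.c. at the right forelimb. They received 3.7–5.5 MBq (100–150 µCi) of the 18F test compound in 200 µL saline by tail vein; dose per animal came from syringe readings before and after injection. Organs were harvested at 1, 2, 3 and 4 h and γ-counted (400–600 keV, decay-corrected) for %ID/g and tumour-to-organ ratios; n = 3 per time point, mean ± SD.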

CWR22rv1 tumors = experiment: Dual-isotope comparative biodistribution; format: in vivo, mice; conditions: 1 h after simultaneous tail vein injection
Method in brief: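 Nude mice bearing subcutaneous CWR22rv1 xenografts received, by tail vein, 200 µL saline containing 3.7 MBq of the 18F test compound and about 0.0037 MBq 14C-acetate, and were euthanized 1 h later. 18F was γ-counted (400–600 keV, decay-corrected). Samples were then solubilised and held 1 d at 4°C, and 14C was read by liquid scintillation with external-standard quench correction. %ID/g = activity/decay-corrected injected activity/organ weight; n = 4, mean ± SD.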

## CC(F)C(=O)O (stereo not shown) [FPA]
rats
  Acute toxicity: no acute toxicity

## CC([18F])C(=O)O (stereo not shown) [^18F-FPA, 2-^18F-fluoropropionic acid]
[1]; pH 6.4
  logP: −2.89 ± 0.02
[1]; pH 7.0
  logP: −3.08 ± 0.04
[1]; pH 7.4
  logP: −2.97 ± 0.13
[1]; pH 8.4
  logP: −3.07 ± 0.03
CWR22rv1 xenografts [2]
  Uptake in the brain (PET): 4.6 %ID/g
  Uptake in the heart (PET): 4.0 %ID/g
CWR22rv1 xenografts [2]; CWR22rv1 tumor
  Uptake in the tumor (PET): 4.4 %ID/g
CWR22rv1 xenografts [3]; 1, 2, 3, and 4 h after injection
  Tumor-to-organ ratio, heart: around 0.95
CWR22rv1 xenografts [3]; 1 h after injection
  Tumor uptake of the tracer: 5.52 ± 0.35 %ID/g
CWR22rv1 xenografts [3]; 2 h after injection
  Tumor uptake of the tracer: 5.53 ± 0.42 %ID/g
CWR22rv1 xenografts [3]; 3 h after injection
  Tumor uptake of the tracer: 5.74 ± 0.54 %ID/g
CWR22rv1 xenografts [3]; 4 h after injection
  Tumor uptake of the tracer: 5.34 ± 0.19 %ID/g
CWR22rv1 xenografts [3]; PET and biodistribution studies, low bone uptake
  Defluorination in vivo: no evidence of defluorination
CWR22rv1 tumors
  Tumor-to-organ ratio, Blood: 1.03
  Tumor-to-organ ratio, Bone: 4.23
  Tumor-to-organ ratio, Brain: 1.27
  Tumor-to-organ ratio, Kidneys: 1.70
  Tumor-to-organ ratio, Large intestine: 1.91
  Tumor-to-organ ratio, Liver: 1.26
  Tumor-to-organ ratio, Lungs: 1.77
  Tumor-to-organ ratio, Muscle: 1.94
  Tumor-to-organ ratio, Small intestine: 1.62
  Tumor-to-organ ratio, Spleen: 1.62
  Tumor-to-organ ratio, Stomach: 2.80
  Tumor-to-organ ratio, Tumor: 1.00
  Tumor-to-organ ratio, heart: 1.30
CWR22rv1 tumors; n = 4
  %ID/g, Blood: 6.88 ± 0.64 %ID/g
  %ID/g, Bone: 1.68 ± 0.54 %ID/g
  %ID/g, Brain: 5.57 ± 0.33 %ID/g
  %ID/g, Heart: 5.46 ± 0.63 %ID/g
  %ID/g, Kidneys: 4.17 ± 0.60 %ID/g
  %ID/g, Large intestine: 3.71 ± 1.09 %ID/g
  %ID/g, Liver: 5.61 ± 0.50 %ID/g
  %ID/g, Lungs: 4.00 ± 0.26 %ID/g
  %ID/g, Muscle: 3.66 ± 0.50 %ID/g
  %ID/g, Small intestine: 4.37 ± 1.15 %ID/g
  %ID/g, Spleen: 4.36 ± 0.85 %ID/g
  %ID/g, Stomach: 2.53 ± 1.04 %ID/g
CWR22rv1 tumors; CWR22rv1 tumors, n = 4
  %ID/g, Tumor: 7.08 ± 0.80 %ID/g
